Experimental data from ChEMBL document CHEMBL4033790, “Design and Synthesis of Novel Deuterated Ligands Functionally Selective for the γ-Aminobutyric Acid Type A Receptor (GABAAR) α6 Subtype with Improved Metabolic Stability and Enhanced Bioavailability” (J Med Chem, 2018).
In brackets after ≈: the same amount, converted by molar mass. Activity calls are given as the source filed them. No cut-off for these calls is given here.

Tests used:
[1] = Drug level in human liver microsomes treated with 7-Methoxy-2-(6-methoxy-d3-pyridin-3-yl)-2,5-dihydro-3Hpyrazolo[4,3-c]quinolin-3-one after 60 mins by LC-MS analysis; assay type: ADME; conditions: 1 h
[2] = Drug level in mouse liver microsomes treated with 7-Methoxy-2-(6-methoxy-d3-pyridin-3-yl)-2,5-dihydro-3Hpyrazolo[4,3-c]quinolin-3-one after 60 mins by LC-MS analysis; assay type: ADME; conditions: 1 h
[3] = Drug level in human liver microsomes treated with 7-Methoxy-d3-2-(6-methoxypyridin-3-yl)-2,5-dihydro-3Hpyrazolo[4,3-c]quinolin-3-one after 60 mins by LC-MS analysis; assay type: ADME; conditions: 1 h
[4] = Drug level in mouse liver microsomes treated with 7-Methoxy-d3-2-(6-methoxypyridin-3-yl)-2,5-dihydro-3Hpyrazolo[4,3-c]quinolin-3-one after 60 mins by LC-MS analysis; assay type: ADME; conditions: 1 h
[5] = Drug level in human liver microsomes treated with 7-Methoxy-d3-2-(4-methoxyphenyl)-2,5-dihydro-3H-pyrazolo-[4,3-c]quinolin-3-one after 60 mins by LC-MS analysis; assay type: ADME; conditions: 1 h
[6] = Drug level in mouse liver microsomes treated with 7-Methoxy-d3-2-(4-methoxyphenyl)-2,5-dihydro-3H-pyrazolo-[4,3-c]quinolin-3-one after 60 mins by LC-MS analysis; assay type: ADME; conditions: 1 h
[7] = Drug level in mouse liver microsomes treated with 7-Methoxy-2-(4-methoxy-d3-phenyl)-2,5-dihydro-3H-pyrazolo-[4,3-c]quinolin-3-one after 60 mins by LC-MS analysis; assay type: ADME; conditions: 1 h
[8] = Drug level in human liver microsomes treated with 7-Methoxy-2-(4-methoxy-d3-phenyl)-2,5-dihydro-3H-pyrazolo-[4,3-c]quinolin-3-one after 60 mins by LC-MS analysis; assay type: ADME; conditions: 1 h
Liver = test: Half life in human liver microsomes at 10 uM by LC-MS/MS analysis; assay type: ADME, microsome
Method in brief: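 Compound at 10 μM final was preincubated 5 min at 37 °C with NADPH regenerating system in phosphate buffer, pH 7.4. Human or mouse liver microsomes (0.5 mg/mL protein) were added to start the reaction. Samples were taken at 0 (no microsomes) and 10–60 min and measured by LC-MS/MS against an internal standard. Half-life = 0.693/k, with k the slope of ln peak-area ratio versus time. Three experiments, each in duplicate.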

[9] = Metabolic stability in human liver microsomes assessed as parent compound remaining at 10 uM after 60 mins by LC-MS analysis; assay type: ADME, microsome; conditions: read-out: Stability
Method in brief: (§1)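 The 60 min samples of the microsomal incubation (10 μM compound, human or mouse liver microsomes at 0.5 mg/mL, NADPH regenerating system, 37 °C) were analysed by LC-MS. Detection used SIM mode with dual ESI/APCI ionization, calibrated to the retention times and masses of the parent and its O-demethylated metabolites. Peak intensities were measured.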

[10] = Metabolic stability in mouse liver microsomes assessed as parent compound remaining at 10 uM after 60 mins by LC-MS analysis; assay type: ADME, microsome; conditions: read-out: Stability; method in brief: as §1
[11] = Aqueous solubility of the compound in DI water at pH 7 after 2 hrs by LC-MS analysis; assay type: physicochemical; conditions: buffer, pH 7, 2 h
Method in brief: (§2)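 10 mg compound dissolved in 2 mL DMAC; 10 μL of this added to 2 mL DI water (pH 7, sonicated) or 2 mL 0.01 M aq HCl (pH 2), held 2 h at 37 °C. Filtered through 0.45 micron filter, then quantified by LC-MS in SIM mode against calibration curves of standards in DMAC (n = 5); n=3.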

[12] = Solubility of the compound in 0.01M HCl at pH 2 after 2 hrs by LC-MS analysis; assay type: physicochemical; conditions: buffer, pH 2, 2 h; method in brief: as §2
[13] = molecular target: GABA-A receptor; alpha-1/beta-3/gamma-2 (Homo sapiens) (UniProt P14867+P18507+P28472); test: Positive allosteric modulation of GABA-A receptor alpha1beta3gamma2 (unknown origin) expressed in Xenopus laevis oocytes assessed as potentiation of EC3 GABA induced currents up to 1 uM at -60 mV holding potential by electrophysiological method relative to GABA; assay type: cell-based
Method in brief: (§3)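 Stage 5–6 defolliculated Xenopus oocytes were injected with 2.5 ng total mRNA per oocyte: α1, α2, α3 or α5 with β3 and γ2 at 1:1:5, and α4 or α6 with β3 and γ2 at 3:1:5. Oocytes were kept ≥36 h at 18 °C in NDE medium before recording. Compounds were co-applied with GABA titrated to EC3-5 for each oocyte. Curves were fitted with the Hill equation; mean ± SEM from ≥3 oocytes across two batches.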

[14] = molecular target: GABA-A receptor; alpha-6/beta-3/gamma-2 (Homo sapiens) (UniProt P18507+P28472+Q16445); test: Positive allosteric modulation of GABA-A receptor alpha6beta3gamma2 (unknown origin) expressed in Xenopus laevis oocytes assessed as potentiation of EC3 GABA induced currents at 30 uM at -60 mV holding potential by electrophysiological method relative to GABA; assay type: cell-based; method in brief: as §3
[15] = molecular target: GABA-A receptor; alpha-2/beta-3/gamma-2 (Homo sapiens) (UniProt P18507+P28472+P47869); test: Positive allosteric modulation of GABA-A receptor alpha2beta3gamma2 (unknown origin) expressed in Xenopus laevis oocytes assessed as potentiation of EC3 GABA induced currents up to 1 uM at -60 mV holding potential by electrophysiological method relative to GABA; assay type: cell-based; method in brief: as §3
[16] = molecular target: GABA-A receptor; alpha-3/beta-3/gamma-2 (Homo sapiens) (UniProt P18507+P28472+P34903); test: Positive allosteric modulation of GABA-A receptor alpha3beta3gamma2 (unknown origin) expressed in Xenopus laevis oocytes assessed as potentiation of EC3 GABA induced currents up to 1 uM at -60 mV holding potential by electrophysiological method relative to GABA; assay type: cell-based; method in brief: as §3
[17] = molecular target: GABA A receptor alpha-4/beta-3/gamma-2 (Homo sapiens) (UniProt P18507+P28472+P48169); test: Positive allosteric modulation of GABA-A receptor alpha4beta3gamma2 (unknown origin) expressed in Xenopus laevis oocytes assessed as potentiation of EC3 GABA induced currents up to 1 uM at -60 mV holding potential by electrophysiological method relative to GABA; assay type: cell-based; method in brief: as §3
[18] = molecular target: GABA-A receptor; alpha-5/beta-3/gamma-2 (Homo sapiens) (UniProt P18507+P28472+P31644); test: Positive allosteric modulation of GABA-A receptor alpha5beta3gamma2 (unknown origin) expressed in Xenopus laevis oocytes assessed as potentiation of EC3 GABA induced currents up to 1 uM at -60 mV holding potential by electrophysiological method relative to GABA; assay type: cell-based; method in brief: as §3
Rattus norvegicus = species on record: Rattus norvegicus; test: Displacement of [3H]-flunitrazepam from rat brain GABA-A receptor benzodiazepine site […] at 10 uM after 60 to 90 mins by scintillation counting; conditions: tested as the 2H-labelled form
[19] = molecular target: 5-hydroxytryptamine receptor 7 (Homo sapiens) (UniProt P34969); test: Displacement of [3H]-LSD from human recombinant 5HT7 receptor expressed in HEK293 cells at 10 uM after 60 to 90 mins by scintillation counting; assay type: cell-based; conditions: tested as the 2H-labelled form
[20] = molecular target: Mu-type opioid receptor (Homo sapiens) (UniProt P35372); test: Displacement of [3H]-DAMGO from human recombinant MOR expressed in HEK293 cells at 10 uM after 60 to 90 mins by scintillation counting; assay type: cell-based; conditions: tested as the 2H-labelled form
[21] = molecular target: 5-hydroxytryptamine receptor 2B (Homo sapiens) (UniProt P41595); test: Displacement of [3H]-LSD from human recombinant 5HT2B receptor expressed in HEK293 cells at 10 uM after 60 to 90 mins by scintillation counting; assay type: cell-based; conditions: tested as the 2H-labelled form
[22] = molecular target: T1, 5-hydroxytryptamine receptor 2C (Homo sapiens) (UniProt P28335); test: Displacement of [3H]-mesulergine from human recombinant 5HT2C receptor expressed in HEK293T cells at 10 uM after 60 to 90 mins by scintillation counting; assay type: cell-based; conditions: HEK-293T, tested as the 2H-labelled form
T1 sequence (whole entry): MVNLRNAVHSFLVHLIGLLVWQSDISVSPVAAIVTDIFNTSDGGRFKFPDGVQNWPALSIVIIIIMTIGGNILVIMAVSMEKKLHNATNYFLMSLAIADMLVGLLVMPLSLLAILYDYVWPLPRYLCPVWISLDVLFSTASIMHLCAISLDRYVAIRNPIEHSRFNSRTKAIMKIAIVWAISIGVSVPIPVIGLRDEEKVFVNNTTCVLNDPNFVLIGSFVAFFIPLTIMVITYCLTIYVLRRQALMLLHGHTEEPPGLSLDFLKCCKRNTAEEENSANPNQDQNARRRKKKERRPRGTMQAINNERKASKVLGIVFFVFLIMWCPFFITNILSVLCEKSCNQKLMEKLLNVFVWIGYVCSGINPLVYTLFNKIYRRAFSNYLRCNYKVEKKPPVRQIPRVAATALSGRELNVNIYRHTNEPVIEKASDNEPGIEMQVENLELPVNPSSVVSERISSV

Mus musculus = test: Neurotoxicity in Swiss Webster mouse assessed as induction of motor impairment at 40 mg/kg administered via oral gavage measured after 10 to 60 mins by rotarod method; assay type: toxicity, organism-based; conditions: in vivo
Method in brief: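 Female mice were given a single oral gavage dose of 40 mg/kg, either in 50% PBS/40% propylene glycol/10% DMSO or, for poorly soluble compounds, in 2% polyethylene glycol plus 2.5% hydroxymethyl cellulose. Rotarod performance was tested 10, 30 and 60 min after dosing, with diazepam 5 mg/kg as positive control.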

[23] = molecular target: Voltage-gated inwardly rectifying potassium channel KCNH2 (Homo sapiens, UniProt Q12809); test: Displacement of [3H]-dofetilide from human ERG expressed in HEK cell membranes at >10 uM after 60 to 90 mins by scintillation counting
Sequence of Voltage-gated inwardly rectifying potassium channel KCNH2 (Q12809 whole entry): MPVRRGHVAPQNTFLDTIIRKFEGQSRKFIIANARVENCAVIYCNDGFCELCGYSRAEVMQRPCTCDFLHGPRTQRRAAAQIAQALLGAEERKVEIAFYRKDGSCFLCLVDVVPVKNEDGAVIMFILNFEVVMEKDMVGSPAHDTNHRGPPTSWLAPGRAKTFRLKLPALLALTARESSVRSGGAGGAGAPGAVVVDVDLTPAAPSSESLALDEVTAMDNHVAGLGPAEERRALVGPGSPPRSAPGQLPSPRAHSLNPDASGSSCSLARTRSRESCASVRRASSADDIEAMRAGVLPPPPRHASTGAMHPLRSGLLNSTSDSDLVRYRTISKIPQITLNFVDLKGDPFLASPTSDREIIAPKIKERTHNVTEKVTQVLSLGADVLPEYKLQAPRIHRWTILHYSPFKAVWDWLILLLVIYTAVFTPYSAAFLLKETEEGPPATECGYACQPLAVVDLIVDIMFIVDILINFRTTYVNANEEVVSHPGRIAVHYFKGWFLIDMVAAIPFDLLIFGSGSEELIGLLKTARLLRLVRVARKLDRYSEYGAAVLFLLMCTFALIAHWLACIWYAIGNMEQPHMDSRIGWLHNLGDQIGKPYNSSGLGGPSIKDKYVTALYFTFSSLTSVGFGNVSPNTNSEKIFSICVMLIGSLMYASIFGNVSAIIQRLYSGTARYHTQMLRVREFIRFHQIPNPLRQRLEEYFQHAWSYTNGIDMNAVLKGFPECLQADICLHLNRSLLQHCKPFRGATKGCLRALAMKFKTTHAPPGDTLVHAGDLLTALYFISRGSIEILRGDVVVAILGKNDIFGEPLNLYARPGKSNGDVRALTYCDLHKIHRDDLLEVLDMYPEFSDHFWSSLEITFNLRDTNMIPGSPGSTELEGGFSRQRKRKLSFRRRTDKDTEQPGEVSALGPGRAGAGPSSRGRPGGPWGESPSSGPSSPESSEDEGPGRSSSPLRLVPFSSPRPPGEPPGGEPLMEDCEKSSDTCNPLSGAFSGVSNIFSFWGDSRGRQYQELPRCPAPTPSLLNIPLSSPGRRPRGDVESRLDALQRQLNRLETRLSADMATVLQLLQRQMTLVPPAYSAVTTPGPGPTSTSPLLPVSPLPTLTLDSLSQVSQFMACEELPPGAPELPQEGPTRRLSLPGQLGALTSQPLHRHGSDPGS

Sequence of 5-hydroxytryptamine receptor 2B (Homo sapiens) (P41595 whole entry): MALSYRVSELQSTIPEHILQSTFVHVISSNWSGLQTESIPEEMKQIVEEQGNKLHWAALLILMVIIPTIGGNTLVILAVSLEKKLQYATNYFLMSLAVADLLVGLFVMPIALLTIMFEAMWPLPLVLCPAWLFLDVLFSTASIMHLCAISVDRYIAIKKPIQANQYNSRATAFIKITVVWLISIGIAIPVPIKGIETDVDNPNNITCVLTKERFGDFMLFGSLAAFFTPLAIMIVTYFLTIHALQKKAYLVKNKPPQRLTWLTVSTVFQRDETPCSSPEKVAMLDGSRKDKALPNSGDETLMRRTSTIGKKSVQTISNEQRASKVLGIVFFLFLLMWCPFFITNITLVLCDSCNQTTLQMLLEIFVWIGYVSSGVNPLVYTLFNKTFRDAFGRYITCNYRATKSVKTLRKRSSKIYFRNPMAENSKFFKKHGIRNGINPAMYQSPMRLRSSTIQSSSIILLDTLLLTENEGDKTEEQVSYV
Sequence of 5-hydroxytryptamine receptor 7 (Homo sapiens) (P34969 whole entry): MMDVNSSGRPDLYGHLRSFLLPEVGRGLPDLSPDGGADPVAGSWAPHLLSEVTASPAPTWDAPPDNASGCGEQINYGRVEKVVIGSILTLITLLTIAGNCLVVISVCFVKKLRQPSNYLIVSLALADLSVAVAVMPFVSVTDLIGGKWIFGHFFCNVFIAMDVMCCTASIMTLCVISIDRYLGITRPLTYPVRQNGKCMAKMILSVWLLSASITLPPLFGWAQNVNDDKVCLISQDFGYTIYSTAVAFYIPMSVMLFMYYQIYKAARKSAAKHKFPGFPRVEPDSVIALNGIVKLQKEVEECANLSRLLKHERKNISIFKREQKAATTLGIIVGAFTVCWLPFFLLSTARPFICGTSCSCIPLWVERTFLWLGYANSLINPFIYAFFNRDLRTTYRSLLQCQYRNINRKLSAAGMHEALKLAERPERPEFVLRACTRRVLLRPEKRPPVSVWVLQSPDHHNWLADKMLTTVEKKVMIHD
Sequence of Mu-type opioid receptor (Homo sapiens) (P35372 whole entry): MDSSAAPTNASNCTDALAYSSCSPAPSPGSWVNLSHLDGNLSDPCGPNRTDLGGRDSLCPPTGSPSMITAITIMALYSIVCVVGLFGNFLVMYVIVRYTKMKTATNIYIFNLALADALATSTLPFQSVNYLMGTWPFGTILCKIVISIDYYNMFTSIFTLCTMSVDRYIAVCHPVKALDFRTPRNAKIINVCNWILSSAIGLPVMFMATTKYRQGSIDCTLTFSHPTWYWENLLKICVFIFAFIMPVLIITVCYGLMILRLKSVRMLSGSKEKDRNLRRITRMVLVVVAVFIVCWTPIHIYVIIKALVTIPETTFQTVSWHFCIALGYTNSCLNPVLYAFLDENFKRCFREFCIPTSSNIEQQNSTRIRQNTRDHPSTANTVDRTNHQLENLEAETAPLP

For `[2H]C([2H])([2H])Oc1ccc(-n2nc3c4ccc(O)cc4[nH]cc-3c2=O)cn1`, the Drug metabolism [1] was “Metabolite_Detected” and the Drug metabolism [2] was “Metabolite_Detected”.
For `COc1ccc(-n2nc3c4ccc(O)cc4[nH]cc-3c2=O)cn1`, the Drug metabolism [3] was “Metabolite_Detected” and the Drug metabolism [4] was “Metabolite_Detected”.
For `COc1ccc(-n2nc3c4ccc(O)cc4[nH]cc-3c2=O)cc1`, the Drug metabolism [5] was “Metabolite_Detected” and the Drug metabolism [6] was “Metabolite_Detected”.
In the case of `COc1ccc2c3nn(-c4ccc(O)nc4)c(=O)c-3c[nH]c2c1`, the Drug metabolism [1] is reported as “Metabolite_Detected” and the Drug metabolism [2] is reported as “Metabolite_Detected”.
For `COc1ccc2c3nn(-c4ccc(O)cc4)c(=O)c-3c[nH]c2c1`, the Drug metabolism [7] was “Metabolite_Detected” and the Drug metabolism [8] was “Metabolite_Detected”.
With `O=c1c2c[nH]c3cc(O)ccc3c-2nn1-c1ccc(O)nc1` the Drug metabolism [1] was “Metabolite_Detected”, the Drug metabolism [2] was “Metabolite_Detected” and the Drug metabolism [3] was “Metabolite_Detected”. The Drug metabolism [4] was “Metabolite_Detected”.
With `[2H]C([2H])([2H])Oc1ccc(-n2nc3c4ccc(O)cc4[nH]cc-3c2=O)cc1` the Drug metabolism [7] was “Metabolite_Detected” and the Drug metabolism [8] was “Metabolite_Detected”.
In the case of `[2H]C([2H])([2H])Oc1ccc2c3nn(-c4ccc(O)cc4)c(=O)c-3c[nH]c2c1`, the Drug metabolism [5] is reported as “Metabolite_Detected” and the Drug metabolism [6] is reported as “Metabolite_Detected”.
In the case of `O=c1c2c[nH]c3cc(O)ccc3c-2nn1-c1ccc(O)cc1`, the Drug metabolism [7] is reported as “Metabolite_Detected”, the Drug metabolism [8] is reported as “Metabolite_Detected” and the Drug metabolism [5] is reported as “Metabolite_Detected”. For the same compound, the Drug metabolism [6] was “Metabolite_Detected”.
`COc1ccc(-n2nc3c4ccc(Br)cc4[nH]cc-3c2=O)cc1` gave a t1/2 (Liver) of 1.7 h, a remaining at 1 h, 10 µM [9] of 66.9% and a remaining at 1 h, 10 µM [10] of 69%. It also gave a solubility [11] of 8.3 µM (≈ 3.07 µg/mL), a solubility [12] of 3.3 µM (≈ 1.22 µg/mL) and an Activity [13] of under 0%. The Activity [14] was 900%, the Activity ([14]; tested as the 2H-labelled form) was “inactive” and the Activity [15] was under 0%. For the same compound, the Activity [16] was under 0%, the Activity [17] was under 0% and the Activity [18] was under 0%. The inhibition (Rattus norvegicus) was “Active”, the inhibition [19] was “Active” and the inhibition [20] was “Active”. For the same compound, the inhibition [21] was “Active”, the inhibition [22] was “Active” and the Activity (Mus musculus) was “Non-Toxic”. The “inhibition (INH)” value [23] was “Not Active”.
Compound `COc1cccc(-n2nc3c4cc(Cl)ccc4[nH]cc-3c2=O)c1` has a t1/2 (Liver) of 3.4 h, a remaining at 1 h, 10 µM [9] of 81.4% and a remaining at 1 h, 10 µM [10] of 59.8%. For the same compound, the solubility [11] was 6.8 µM (≈ 2.22 µg/mL), the solubility [12] was 2.6 µM (≈ 0.847 µg/mL) and the Activity [13] was under 0%. For the same compound, the Activity [14] was 400%, the Activity ([14]; tested as the 2H-labelled form) was “inactive” and the Activity [15] was under 0%. It also gave an Activity [16] of under 0%, an Activity [17] of under 0% and an Activity [18] of under 0%. The inhibition (Rattus norvegicus) was “Active”, the Activity (Mus musculus) was “Non-Toxic” and the “inhibition (INH)” value [23] was “Not Active”.
With `[2H]C([2H])([2H])Oc1ccc2c3nn(-c4ccc(O)nc4)c(=O)c-3c[nH]c2c1` the Drug metabolism [3] was “Metabolite_Detected” and the Drug metabolism [4] was “Metabolite_Detected”.
